Active and inactive are the calls of the source. The rule behind the calls is not given here.
How the values were obtained:
[1] = tested on: HepG2; test: Increase in glucose consumption in human HepG2 cells assessed as Gx/GDMSO ratio at 5 mM by glucose oxidase assay; format: functional
Method in brief: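 HepG2 glucose consumption screen. Test compounds at 25 μM, metformin at 5 mM. Activity expressed as ratio of glucose consumption to DMSO-treated cells (Gx/G_DMSO).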

[2] = tested on: L6; test: Increase in glucose consumption in rat L6 cells at 20 uM after 24 hrs by glucose oxidase assay; format: functional, cell-based
Method in brief: (§1)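 L6 myotubes treated with DMSO, compound or RGZ (20 μM) at the indicated concentrations for 24 h. Culture supernatants assayed for glucose consumption and lactate release; lysed cells assayed for ATP, normalized to protein. Mean ± SD of 3 independent experiments vs DMSO.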

[3] = tested on: Mus musculus; test: Antidiabetic activity in KK-Ay mouse assessed as reduction in fasting blood glucose level at 5 mg/kg, po for 50 days by glucose oxidase method (reference value: 13.2 +/- 2.06 mM); format: functional; conditions: time 50 day
Method in brief: (§2)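 Lipogenic-diet KK-Ay mice given 50 or 100 mg/kg compound or 5 mg/kg rosiglitazone orally for 50 days, C57BL/6J as normal controls. Fasting blood glucose, glycosylated haemoglobin, AGE, insulin, HOMA-IR, cholesterol, LDL-c, TG, serum creatinine and BUN determined. Mean ± SD, 8-9 mice per group.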

[4] = tested on: Mus musculus; test: Antidiabetic activity in KK-Ay mouse assessed as effect on glycosylated haemoglobin level at 5 mg/kg, po for 50 days by glucose oxidase method (reference value: 8.74 +/- 1.08%); format: functional; conditions: time 50 day; method in brief: as §2
[5] = tested on: Mus musculus; test: Antidiabetic activity in KK-Ay mouse assessed as effect on AGE level at 5 mg/kg, […] by ELISA (Rvb 2.85 +/- 0.92 ug/ml); format: functional
[6] = tested on: Mus musculus; test: Antidiabetic activity in KK-Ay mouse assessed as effect on insulin level at 5 mg/kg, […] by ELISA (reference value: 226 +/- 15.5 mU/l); format: functional
[7] = tested on: Mus musculus; test: Antidiabetic activity in KK-Ay mouse assessed as effect on HOMA-IR level at 5 mg/kg, […] by ELISA (reference value: 137 +/- 18.4); format: functional
[8] = tested on: Mus musculus; test: Antidiabetic activity in KK-Ay mouse assessed as effect on cholesterol level at 5 mg/kg, […] by ELISA (reference value: 7.38 +/- 1.03 mM); format: functional
[9] = tested on: Mus musculus; test: Antidiabetic activity in KK-Ay mouse assessed as effect on LDL level at 5 mg/kg, […] by ELISA (reference value: 1.11 +/- 0.24 mM); format: functional
[10] = tested on: Mus musculus; test: Antidiabetic activity in KK-Ay mouse assessed as effect on Triglycerides level at 5 mg/kg, po for 24 hrs by ELISA (reference value: 4.01 +/- 1.83 mM); format: functional
[11] = tested on: Mus musculus; test: Antidiabetic activity in KK-Ay mouse assessed as effect on serum Creatinine level at 5 mg/kg, po for 24 hrs by ELISA (reference value: 124 +/- 35.1 uM); format: functional
[12] = tested on: Mus musculus; test: Antidiabetic activity in KK-Ay mouse assessed as effect on BUN level at 5 mg/kg, […] by ELISA (reference value: 12.8 +/- 2.97 mM); format: functional
[13] = tested on: Mus musculus; test: Anti-diabetic activity in overnight fasted diabetic KK-Ay mouse assessed as increase in insulin responsiveness by measuring blood glucose at 5 mg/kg, po measured after 35 days by insulin tolerance test; format: functional, organism-based; conditions: time 35.0 day
Method in brief: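 KK-Ay mice orally treated with 50 or 100 mg/kg compound or 5 mg/kg rosiglitazone, C57BL/6J as normal controls. After 35 days of treatment, oral glucose tolerance test and insulin tolerance test run. Blood glucose plotted against time, AUC calculated. Mean ± SD, 8-9 mice per group.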

[14] = Effect on high fat diet-fed KK-Ay mouse model of obesity and diabetes assessed as food intake at 5 mg/kg, po (reference value: 5.67 +/- 0.55 g/day); format: ADME, organism-based; conditions: in vivo
Method in brief: (§3)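 KK-Ay mice on lipogenic diet, with C57BL/6J mice as normal controls, dosed orally at 50 or 100 mg/kg (test) or 5 mg/kg (RGZ). Food intake (g/day), water intake (mL/day) and body weight recorded before and after treatment; body weight gain calculated. Mean±SD, 8-9 mice per group.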

[15] = Effect on high fat diet-fed KK-Ay mouse model of obesity and diabetes assessed as water intake at 5 mg/kg, po (reference value: 21.2 +/- 4.17 ml/day); format: ADME, organism-based; conditions: in vivo; method in brief: as §3
[16] = Effect on high fat diet-fed KK-Ay mouse model of obesity and diabetes assessed as total body weight gain at 5 mg/kg, po (reference value: 43.5 +/- 5.24 g); format: ADME, organism-based; conditions: in vivo; method in brief: as §3
[17] = tested on: Mus musculus; test: Anti-diabetic activity in high fat diet-fed KK-Ay mouse model of obesity and diabetes assessed reduction in total protein level in urine at 5 mg/kg, po measured after 24 hrs; format: functional, organism-based
Method in brief: (§4)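 Before study end, 24-h urine collected from C57BL/6J controls and KK-Ay mice (untreated, oral 50 or 100 mg/kg compound, or 5 mg/kg rosiglitazone). Volume, glucose, total protein and microalbumin measured by kits. Mean ± SD, 8-9 mice per group, vs C57BL/6J or untreated KK-Ay.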

[18] = tested on: Mus musculus; test: Anti-diabetic activity in high fat diet-fed KK-Ay mouse model of obesity and diabetes assessed as reduction in microalbumin level in urine at 5 mg/kg, po measured after 24 hrs; format: functional, organism-based; method in brief: as §4
[19] = tested on: Mus musculus; test: Anti-diabetic activity in high fat diet-fed KK-Ay mouse model of obesity and diabetes assessed as improved pathological changes in kidney at 5 mg/kg, po by hematoxylin and eosin staining based histopathological analysis; format: functional, organism-based
Method in brief: (§5)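 Mice sacrificed at study end, with KK-Ay given 50 or 100 mg/kg compound or 5 mg/kg rosiglitazone orally and C57BL/6J as normal controls. Kidney and pancreas sections H&E stained, imaged at 200×, pathological changes scored. Mean ± SD of 8-9 mice per group.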

[20] = tested on: Mus musculus; test: Anti-diabetic activity in high fat diet-fed KK-Ay mouse model of obesity and diabetes assessed as improved pathological changes in pancreas at 5 mg/kg, po by hematoxylin and eosin staining based histopathological analysis; format: functional, organism-based; method in brief: as §5
[21] = tested on: HepG2; test: Induction of glycolysis in human HepG2 cells assessed as reduction in cellular ATP production at 20 uM measured after 24 hrs; format: functional, cell-based
Method in brief: (§6)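 HepG2 cells treated 24 h at the indicated concentrations; RGZ as reference. Supernatants used for glucose consumption and lactate release; lysed cells used for ATP, normalized to protein content. Mean ± SD of 3 or 4 separate experiments; compared with DMSO.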

[22] = tested on: HepG2; test: Increase in glucose consumption in human HepG2 cells at 20 uM measured after 24 hrs; format: functional, cell-based; method in brief: as §6
[23] = tested on: L6; test: Induction of glycolysis in rat L6 cells assessed as reduction in cellular ATP production at 20 uM measured after 24 hrs; format: functional, cell-based; method in brief: as §1
[24] = tested on: L6; test: Increase in glucose consumption in rat L6 cells at 20 uM measured after 24 hrs; format: functional, cell-based; method in brief: as §1
[25] = tested on: L6; test: Induction of glycolysis in rat L6 cells assessed as increase in lactate release at 20 uM measured after 24 hrs
[26] = tested on: HepG2; test: Induction of glycolysis in human HepG2 cells assessed as increase in lactate release at 20 uM measured after 24 hrs

Work on `CN(C)C(=N)NC(=N)N` [METFORMIN] yielded a Ratio [1] of 1.53.

In the case of `CN(CCOc1ccc(CC2SC(=O)NC2=O)cc1)c1ccccn1` (stereo unspecified) [ROSIGLITAZONE], the Activity [2] is reported as “Active”, the Activity [3] is reported as 7.66 mM and the Activity [4] is reported as 6.09%. The Activity [5] was 1.27 µg/mL, the Activity [6] was 89.3 mU/L and the Activity [7] was 30.4. It also gave an Activity [8] of 8.31 mM, an Activity [9] of 1.08 mM and an Activity [10] of 1.84 mM. For the same compound, the Activity [11] was 51.6 µM, the Activity [12] was 12 mM and the Activity [13] was “Active”. For the same compound, the Activity [14] was 4.58 g/day, the Activity [15] was 6.1 mL/day and the Activity [16] was 6.82 g. The Activity [17] was “Active”, the Activity [18] was “Active” and the Activity [19] was “Active”. The Activity [20] was “Active”, the Activity [21] was “Active” and the Activity [22] was “Active”. The Activity [23] was “Dose-Dependent Effect”, the Activity [24] was “Active” and the Activity [25] was “Active”. For the same compound, the Activity [26] was “Active”.
